For assay [1], the target named is T1, wild type HIV-1 RT (Human immunodeficiency virus type 1 group M subtype B, UniProt P03366). Description: Steady-state kinetics of polymerization, wild-type enzyme. The format is biochemical. The following applies: WT, 25°C.
Assay [2] addresses T2, HIV-1 RT Q91A (Human immunodeficiency virus type 1 group M subtype B, UniProt P03366, Q690A). Description: Steady-state kinetics of polymerization, Q91A mutant. The format is biochemical. As to conditions: Q91A, 25°C.
Assay [3] has as its system HIV-1 RT Q91A. The assay is described as above. The format is biochemical, human immunodeficiency virus type 1. The following applies: Q91A vs wild type; poly-rA.dT18 template, dTTP.
The target of assay [4] is T3, HIV-1 RT Q91N (Human immunodeficiency virus type 1 group M subtype B, UniProt P03366, Q690N). In words: Steady-state kinetics of polymerization, Q91N mutant. It counts as biochemical. The method in brief:
(§1)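 Run at 25 °C with 40 nM mutant RT and 100 nM poly rA.dT18 or poly rC.dG18, each prepared by annealing equimolar template and primer at 20 μM. Buffer was 50 mM Tris-HCl pH 7.5, 2 mM MgCl2, 1 mM DTT and 100 μg/mL BSA. Complementary dTTP or dGTP was varied, with [3H]dTTP specific activity set using unlabeled dTTP. Reactions were started with MgCl2 and stopped with ice-cold 5% TCA at set times, then filtered and scintillation-counted. Km and Vmax came from Eadie-Hofstee plots of initial velocities; kcat = Vmax/[E].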

For assay [5], the target named is T4, HIV-1 RT Q91A+M184V (Human immunodeficiency virus type 1 group M subtype B, UniProt P03366, M783V/Q690A). Description: Steady-state kinetics of polymerization, Q91A+M184V mutant. It counts as biochemical. As to conditions: Q91A+M184V, 25°C.
The test system of assay [6] is HIV-1 RT Q91A+M184V. The assay is described as above. The following applies: Q91A/M184V vs wild type; poly-rA.dT18 template, dTTP. The format is biochemical, human immunodeficiency virus type 1.
Assay [7] concerns the target T5, HIV-1 RT Q91N+M184V (Human immunodeficiency virus type 1 group M subtype B, UniProt P03366, M783V/Q690N). In words: Steady-state kinetics of polymerization, Q91N+M184V mutant. The following applies: 25°C. It counts as biochemical. The method in brief: as §1
Assay [8] deals with T6, HIV-1 RT M184V (Human immunodeficiency virus type 1 group M subtype B, UniProt P03366, M783V). Description: Steady-state kinetics of polymerization, M184V mutant. It counts as biochemical. As to conditions: 25°C.
For assay [9], the target named is T1, wild type HIV-1 RT. Description: Inhibition of reverse transcription by ddNTP inhibitors, wild-type enzyme. The format is biochemical. The following applies: WT; for Ki: 37 °C 3 min; for IC50: IC50=Ki(1+[S]/Km).
Assay [10] concerns the target T2, HIV-1 RT Q91A. Description: Inhibition of reverse transcription by ddNTP inhibitors, Q91A mutant. The format is biochemical. As to conditions: for Ki: 37 °C 3 min; for IC50: IC50=Ki(1+[S]/Km).
Assay [11] deals with T3, HIV-1 RT Q91N. Description: Inhibition of reverse transcription by ddNTP inhibitors, Q91N mutant. It counts as biochemical. As to conditions: for Ki: 37 °C 3 min; for IC50: IC50=Ki(1+[S]/Km). The method in brief:
(§2)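 Recombinant heterodimeric HIV-1 RT (p66 with N-terminally His-tagged p51), mutation present in both subunits, used at 10 nM. The enzyme was preincubated with 100 nM poly rA.dT18 or poly rC-dG18 for 2 min at 25 °C. Synthesis was started with Mg-complexed 10 μM [3H]dTTP or dGTP (1 μCi per assay) plus varied ddTTP or ddGTP, then run 3 min at 37 °C. Reactions were stopped with cold 5% TCA/5 mM PPi, collected on GF/B filters and counted by scintillation. Ki came from percent inhibition using the competitive-inhibitor equation; IC50 = Ki(1+[S]/Km). Three independent experiments.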

For assay [12], the target named is T4, HIV-1 RT Q91A+M184V. Description: Inhibition of reverse transcription by ddNTP inhibitors, Q91A+M184V mutant. The format is biochemical. As to conditions: for Ki: 37 °C 3 min; for IC50: IC50=Ki(1+[S]/Km).
The target of assay [13] is T5, HIV-1 RT Q91N+M184V. Description: Inhibition of reverse transcription by ddNTP inhibitors, Q91N+M184V mutant. The format is biochemical. As to conditions: for Ki: 37 °C 3 min; for IC50: IC50=Ki(1+[S]/Km). The method in brief:
as §2

The target in assay [14] is T6, HIV-1 RT M184V. Description: Inhibition of reverse transcription by ddNTP inhibitors, M184V mutant. The format is biochemical. As to conditions: for Ki: 37 °C 3 min; for IC50: IC50=Ki(1+[S]/Km).
Where [15] appears, read: Poly rA.dT18 template-primer, dTTP substrate.
Setting [16] is: poly rC-dG18 100 nM, dGTP 10 μM.
Setting [17] is: poly rA.dT18 100 nM, dTTP 10 μM.
Where [18] appears, read: Poly rC.dG18 template-primer, dGTP substrate.

SMILES strings stand for the structures.

Consider `Cc1cn([C@H]2C[C@H](O)[C@@H](COP(=O)(O)OP(=O)(O)OP(=O)(O)O)O2)c(=O)[nH]c1=O` [dTTP], for which the KmdTTP on wild type HIV-1 RT [1] (Poly rA.dT18 template-primer) was 3.0 ± 1.1 µM; on HIV-1 RT Q91A [2] (Poly rA.dT18 template-primer), 30.0 ± 3.5 µM; at HIV-1 RT Q91N [4] (Q91N, Poly rA.dT18 template-primer, 25°C), 7.0 ± 1.5 µM; on HIV-1 RT Q91A+M184V [5] (Poly rA.dT18 template-primer), 37.0 ± 4.0 µM; on HIV-1 RT Q91N+M184V [7] (Poly rA.dT18 template-primer), 5.0 ± 1.0 µM; on HIV-1 RT M184V [8] (Poly rA.dT18 template-primer) it was 3.5 ± 1.2 µM. Moreover, the Kcat on wild type HIV-1 RT [1] (setting [15]) amounted to 0.39 ± 0.6 s⁻¹; at HIV-1 RT Q91A [2] (setting [15]), 0.10 ± 0.03 s⁻¹; on HIV-1 RT Q91N [4] (Q91N, Poly rA.dT18 template-primer, dTTP substrate, 25°C), 0.25 ± 0.08 s⁻¹; at HIV-1 RT Q91A+M184V [5] (setting [15]), 0.23 ± 0.07 s⁻¹; at HIV-1 RT Q91N+M184V [7] (setting [15]), 0.27 ± 0.11 s⁻¹; at HIV-1 RT M184V [8] (setting [15]), 0.53 ± 0.12 s⁻¹. Moreover, the “decrease in the catalytic efficiency” value is reported as 21 fold in the assay with HIV-1 RT Q91A [3] and 43 fold in the assay on HIV-1 RT Q91A+M184V [6].
By Ki is commonly meant a measure of affinity in units of concentration, obtained from inhibition or displacement. A low value points to higher affinity. One may read the IC50 as the concentration needed to halve the response being measured. Higher therefore signals weaker potency. For the compound `Nc1nc2c(ncn2[C@H]2CC[C@@H](COP(=O)(O)OP(=O)(O)OP(=O)(O)O)O2)c(=O)[nH]1` [ddGTP], the Ki was determined as 112 nM at wild type HIV-1 RT [9] (setting [16]); 885 nM on HIV-1 RT Q91A [10] (setting [16]); 476 nM on HIV-1 RT Q91N [11] (setting [16]); 418 nM on HIV-1 RT Q91A+M184V [12] (setting [16]); 130 nM on HIV-1 RT Q91N+M184V [13] (setting [16]); 403 nM on HIV-1 RT M184V [14] (setting [16]). For the same compound, the IC50 at wild type HIV-1 RT [9] (setting [16]) turned out to be 308 nM; against HIV-1 RT Q91A [10] (setting [16]), 1240 nM; on HIV-1 RT Q91N [11] (setting [16]), 1090 nM; against HIV-1 RT Q91A+M184V [12] (setting [16]), 491 nM; on HIV-1 RT Q91N+M184V [13] (setting [16]), 285 nM; against HIV-1 RT M184V [14] (setting [16]), 900 nM.
In the case of `Cc1cn([C@H]2CC[C@@H](COP(=O)(O)OP(=O)(O)OP(=O)(O)O)O2)c(=O)[nH]c1=O` [ddTTP], the Ki is 4 nM on wild type HIV-1 RT [9] (setting [17]); 76 nM at HIV-1 RT Q91A [10] (setting [17]); 62 nM at HIV-1 RT Q91N [11] (setting [17]); 45 nM at HIV-1 RT Q91A+M184V [12] (setting [17]); 12 nM on HIV-1 RT Q91N+M184V [13] (setting [17]); 18 nM at HIV-1 RT M184V [14] (setting [17]). Also, the IC50 at wild type HIV-1 RT [9] (setting [17]) worked out at 17 nM; against HIV-1 RT Q91A [10] (setting [17]), 101 nM; at HIV-1 RT Q91N [11] (setting [17]), 150 nM; against HIV-1 RT Q91A+M184V [12] (setting [17]), 57 nM; on HIV-1 RT Q91N+M184V [13] (setting [17]), 36 nM; at HIV-1 RT M184V [14] (setting [17]), 69 nM.
In the case of `Nc1nc2c(ncn2[C@H]2C[C@H](O)[C@@H](COP(=O)(O)OP(=O)(O)OP(=O)(O)O)O2)c(=O)[nH]1` [dGTP], the KmdGTP worked out at 6.0 ± 1.4 µM at wild type HIV-1 RT [1] (Poly rC.dG18 template-primer); 25.0 ± 4.0 µM on HIV-1 RT Q91A [2] (Poly rC.dG18 template-primer); 8.0 ± 2.1 µM on HIV-1 RT Q91N [4] (Q91N, Poly rC.dG18 template-primer, 25°C); 57.0 ± 5.0 µM on HIV-1 RT Q91A+M184V [5] (Poly rC.dG18 template-primer); 8.0 ± 1.8 µM at HIV-1 RT Q91N+M184V [7] (Poly rC.dG18 template-primer); 8.0 ± 2.2 µM on HIV-1 RT M184V [8] (Poly rC.dG18 template-primer). Besides, the Kcat was found to be 0.15 ± 0.019 s⁻¹ on wild type HIV-1 RT [1] (setting [18]); 0.02 ± 0.006 s⁻¹ at HIV-1 RT Q91A [2] (setting [18]); 0.02 ± 0.002 s⁻¹ on HIV-1 RT Q91N [4] (Q91N, Poly rC.dG18 template-primer, dGTP substrate, 25°C); 0.06 ± 0.010 s⁻¹ at HIV-1 RT Q91A+M184V [5] (setting [18]); 0.04 ± 0.012 s⁻¹ on HIV-1 RT Q91N+M184V [7] (setting [18]); 0.08 ± 0.011 s⁻¹ on HIV-1 RT M184V [8] (setting [18]). For the same compound, the “decrease in catalytic efficiency” value at HIV-1 RT Q91N [4] (Q91N vs wild type, poly rC template, range given jointly for Q91N and Q91N/M184V) is recorded as 5–10 fold.

These data come from article PMC3204787 (Biochemistry, 2011).
